KLF5 inh: inhibitors of KLF5 expression; AID 1700; inhibition, % at 5 µM; DLD-1 KLF5 promoter-luciferase reporter, luminescence; 290,000 tested, 0.23% active;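 active means inhibition above a per-plate limit of that plate's mean compound inhibition plus 3 SD, cut at about 60% in these data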;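 further: higher means less KLF5 promoter-driven luciferase light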
MT stabilizer: stabilizes microtubules in HeLa cells | AID 2205 | 200,000 tested, 0.83% active | % tubulin-high responders, % at 10 µM | HeLa tubulin immunostaining HCS, 24 h; share of cells brighter than vehicle mean+2SD;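 active means plate Z-score above 3 for both tubulin-high and condensed-nucleus cell shares, with cell loss under 80%, at 10 µM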;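 further: anti alpha tubulin signal scored within the nucleus-defined area of each cell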
bCat nuc transl: modulators of beta-catenin nuclear translocation; HeLa beta-catenin nuclear translocation, immunofluorescence imaging; nuclear translocation activity, % at 5 µM; 190,000 tested, 0.3% active; AID 1665;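 active means nuclear translocation activity above 50% at 5 µM, with a well cell count of 50 or more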;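 further: per-cell ratio of nuclear to cytoplasmic median beta-catenin stain intensity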
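assay system = human HeLa cells, endogenous beta-catenin | times = compound treatment 24 h, 37°C, 5% CO2 | detection = Anti-beta-catenin immunofluorescence on PFA-fixed, Triton-permeabilized cells, DAPI nuclei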
Ba/F3 V617F tox: loss of viability in JAK2V617F-driven Ba/F3 cells. inhibition, % at 5.6 µM. 220,000 tested, 1.1% active. Ba/F3 EpoR-JAK2V617F viability, ATP luminescence;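 active means inhibition above the campaign mean plus 3 SD over all tested compounds, cut at about 24% in these data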;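 further: cytokine-independent growth of Ba/F3 cells driven by EpoR plus mutant JAK2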
IEC-6 tox-1: counter-screen for KLF5 inhibitors: cytotoxicity in IEC-6 cells. IEC-6 cytotoxicity, luminescence viability. inhibition, % at 5 µM. 290,000 tested, 0.78% active. AID 1825
BaF3 parental: reduces parental Ba/F3 cell viability, JAK2V617F counter-screen | AID 1486 | 220,000 tested, 1.1% active | inhibition, % at 5.6 µM | CellTiter-Glo ATP luminescence;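 active means inhibition above a per-campaign cutoff, the mean inhibition of all tested compounds plus 3 SD, cut at about 27% in these data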
KLF5 inh confirm: KLF5 inhibition, confirmation assay. 610 tested, 79% active. inhibition, % at 4 µM. DLD-1 KLF5 promoter firefly luciferase reporter, luminescence. shares compounds with KLF5 inh. AID 1834;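 active means inhibition above a set limit taken from the earlier primary screen, cut at about 63% in these data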
IEC-6 tox-2: counter-screen for KLF5 inhibitors: cytotoxicity in rat IEC-6 cells | shares compounds with KLF5 inh | inhibition, % at 4 µM | IEC-6 rat intestinal cells, viability luminescence | 610 tested, 56% active | AID 1905; in the data active means inhibition above about 23%;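 further: cells exposed to compounds for 48 hours before viability read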
IEC-6 tox confirm: confirmation of cytotoxic compounds in rat IEC-6 intestinal epithelial cells; shares compounds with IEC-6 tox-1; IEC-6 rat intestinal epithelial viability, luminescence; inhibition, % at 5 µM; 1,900 tested, 63% active; AID 1907
Large screens that a line does not name were inactive (follow-up assays come after a bar, where shown). Rows were chosen to be rich in hits. Some 2.1% of all compounds tested hit in one or more screens of this group. Unless noted, no stated cut-off is given here; in the data, active means inhibition above about 22%; inactive means the rest.

O=C(N/N=C/c1ccco1)c1cc2ccccc2o1	none (no result: MT stabilizer, bCat nuc transl, Ba/F3 V617F tox, BaF3 parental)
N#Cc1ccccc1NC(=O)C1SC(=Nc2ccccc2)C(C(=O)Nc2ccc(Cl)cc2)=C1N (centres undefined)	none
O=c1[nH]c(=O)n([C@H]2C[C@H](O)[C@@H](CO)O2)cc1F	KLF5 inh 62, Ba/F3 V617F tox 100, IEC-6 tox-1 94, BaF3 parental 97 (no result: bCat nuc transl) | KLF5 inh confirm inactive | IEC-6 tox-2 87
O=C(CCc1c[nH]c2ccccc12)Nc1ncccc1O	none (no result: MT stabilizer, bCat nuc transl, Ba/F3 V617F tox, BaF3 parental)
CCCNC1=C(N(C(C)=O)c2cccc(F)c2)C(=O)c2ccccc2C1=O	KLF5 inh 96, Ba/F3 V617F tox 101, IEC-6 tox-1 65, BaF3 parental 104 (no result: bCat nuc transl) | KLF5 inh confirm inactive | IEC-6 tox-2 53 | IEC-6 tox confirm 41
CCN(CC)S(=O)(=O)c1ccc(NC(=O)CNC2CCCCC2)cc1	none (no result: MT stabilizer, bCat nuc transl, Ba/F3 V617F tox, BaF3 parental)
Cc1cc(/C=N/Nc2nc(N)ncc2[N+](=O)[O-])c(C)n1-c1ccccc1F	KLF5 inh 78 (no result: MT stabilizer) | KLF5 inh confirm 94 | IEC-6 tox-2 inactive
O=C(O)/C=C/C(=O)Nc1cc(F)ccc1F	none (no result: MT stabilizer)
Cc1cccc(-c2nc3ccccc3c(=O)n2NC(=O)c2ccc([N+](=O)[O-])c(C)c2)c1	none
O=C(O)c1cccc(COc2ccc3c(c2)CCC3)c1	KLF5 inh 98 (no result: MT stabilizer) | KLF5 inh confirm 100 | IEC-6 tox-2 inactive
Cc1c(NC(=O)C(C)NCC2CCCO2)c(=O)n(-c2ccccc2)n1C (centres undefined)	none
Cc1ccc2[nH]c(C(=O)N/N=C/c3ccccc3O)c(C)c2c1	KLF5 inh 71, IEC-6 tox-1 98 (no result: MT stabilizer, bCat nuc transl, Ba/F3 V617F tox, BaF3 parental) | KLF5 inh confirm 69 | IEC-6 tox-2 inactive | IEC-6 tox confirm 54
COc1cc(OC)cc(N(C(=O)CNC(=O)c2ccco2)C(C(=O)NCC2CCCO2)c2ccccc2)c1 (centres undefined)	KLF5 inh 65 (no result: MT stabilizer, bCat nuc transl, Ba/F3 V617F tox, BaF3 parental) | KLF5 inh confirm inactive | IEC-6 tox-2 inactive
COc1ccc(C2=NOC(C(=O)NCc3ccc(F)cc3)C2)cc1OC (centres undefined)	KLF5 inh 85, MT stabilizer 14, bCat nuc transl 56, Ba/F3 V617F tox 79, IEC-6 tox-1 88, BaF3 parental 82 | KLF5 inh confirm 79 | IEC-6 tox-2 63 | IEC-6 tox confirm 58
CCOc1ccc(-c2ccc(SC)nn2)cc1	KLF5 inh 78 | KLF5 inh confirm inactive | IEC-6 tox-2 inactive
C=CCc1cccc(/C=N/NC(=O)c2ccc3nc[nH]c3c2)c1O	KLF5 inh 63 (no result: MT stabilizer, bCat nuc transl, Ba/F3 V617F tox, BaF3 parental) | KLF5 inh confirm inactive | IEC-6 tox-2 27
O=c1c2ccccc2cnn1-c1nc2ccccc2[nH]1	KLF5 inh 105, Ba/F3 V617F tox 65, IEC-6 tox-1 54, BaF3 parental 65 | KLF5 inh confirm 100 | IEC-6 tox-2 52 | IEC-6 tox confirm 60
COc1ccc(Br)cc1CN(C)C(=O)c1cnc(C)cn1	none (no result: MT stabilizer, bCat nuc transl, Ba/F3 V617F tox, BaF3 parental)
Cc1cccn2cc(COc3cccc([N+](=O)[O-])c3)nc12	none
Cc1ccc2c(CC(=O)NC3CCS(=O)(=O)C3)coc2c1C (centres undefined)	none (no result: MT stabilizer, bCat nuc transl, Ba/F3 V617F tox, BaF3 parental)
Cc1ccc(NC(=S)N(Cc2cccc(Br)c2)CC2CCC(C(=O)O)CC2)cc1 (centres undefined)	none
O=C(c1cc(-c2ccncc2)nc2c(Cl)cccc12)N1CCN(c2ccccc2F)CC1	KLF5 inh 66, IEC-6 tox-1 67 (no result: MT stabilizer, bCat nuc transl, Ba/F3 V617F tox, BaF3 parental) | KLF5 inh confirm 65 | IEC-6 tox-2 47 | IEC-6 tox confirm 54
Fc1ccc(-c2nnc(NC3=NCCCCC3)o2)cc1	KLF5 inh 73 | KLF5 inh confirm inactive | IEC-6 tox-2 inactive
O=C1CC(C(=O)N2CCOCC2)C2(CCCCC2)O1 (centres undefined)	none
O=C(Cc1ccccc1)Oc1coc(CSc2ncccn2)cc1=O	none
O=C(N=C1SC2CS(=O)(=O)CC2N1c1cccc(Cl)c1Cl)C1CC1 (centres undefined)	none (no result: MT stabilizer, bCat nuc transl, Ba/F3 V617F tox, BaF3 parental)
CCOc1ccccc1C1CC(=O)Nc2cc3c(cc21)OCO3 (centres undefined)	KLF5 inh 74, MT stabilizer 29, Ba/F3 V617F tox 79, IEC-6 tox-1 83, BaF3 parental 75 | KLF5 inh confirm 91 | IEC-6 tox-2 65 | IEC-6 tox confirm 57
CCCc1ccc(-c2ccc(/C=C/C(=O)O)cc2)nc1	KLF5 inh 79 | KLF5 inh confirm 83 | IEC-6 tox-2 inactive
Oc1ccc(/C=C/c2ccc3ccccc3n2)cc1	KLF5 inh 78, Ba/F3 V617F tox 68, IEC-6 tox-1 26, BaF3 parental 39 | KLF5 inh confirm inactive | IEC-6 tox-2 inactive
COc1ccc(NS(=O)(=O)c2cc(NC(=O)CCSc3ccccc3)ccc2OC)cc1	none
CC(=O)N(C)C1=C(N2CCOCC2)C(=O)c2ccccc2C1=O	KLF5 inh 85, Ba/F3 V617F tox 101, BaF3 parental 101 | KLF5 inh confirm 84 | IEC-6 tox-2 inactive
CC(C)(C)NC(=O)c1cccc(NC(=O)CSc2ccccc2)c1	none
O=C(CCl)Nc1cc(SCC(O)CO)cc([N+](=O)[O-])c1 (centres undefined)	KLF5 inh 84, Ba/F3 V617F tox 99, BaF3 parental 99 | KLF5 inh confirm 112 | IEC-6 tox-2 34
Cc1nc2ccccn2c1-c1csc(Nc2cccc(O)c2)n1	KLF5 inh 74, bCat nuc transl 75, Ba/F3 V617F tox 80, BaF3 parental 78 | KLF5 inh confirm 68 | IEC-6 tox-2 inactive
COc1cccc(-c2cc(=O)c3cc(NC(=O)c4ccccc4)ccc3[nH]2)c1	none (no result: bCat nuc transl)
Cc1nnc(SCC(=O)NCc2ccc3c(c2)OCO3)[nH]c1=O	none
O=C(Cc1ccc(Cl)cc1)Nc1ccc(SC(F)F)cc1	none
O=C(COc1ccccc1)Nc1ccncc1Cl	none (no result: MT stabilizer, bCat nuc transl, Ba/F3 V617F tox, BaF3 parental)
O=C(/C=C/c1cccc([N+](=O)[O-])c1)Nc1ccc(NC(=O)c2cccs2)cc1	none
COc1cc(C2=NOC(C(=O)NCc3ccc(F)cc3)C2)cc(OC)c1OC (centres undefined)	KLF5 inh 73, MT stabilizer 24, bCat nuc transl 73, Ba/F3 V617F tox 79, IEC-6 tox-1 86, BaF3 parental 78 | KLF5 inh confirm 85 | IEC-6 tox-2 65 | IEC-6 tox confirm 55
CCN(CC)CCn1nc2c3c(cccc3c1=O)-c1ccccc1-2	KLF5 inh 72, Ba/F3 V617F tox 102, IEC-6 tox-1 87, BaF3 parental 100 | KLF5 inh confirm inactive | IEC-6 tox-2 75
COc1cccc(/C=N/NC(=O)c2c(C)nc3ccc(Cl)cn23)c1O	KLF5 inh 93, IEC-6 tox-1 83 (no result: MT stabilizer, bCat nuc transl, Ba/F3 V617F tox, BaF3 parental) | KLF5 inh confirm 88 | IEC-6 tox-2 63 | IEC-6 tox confirm 47
C/C(=N\Nc1ccc2nncn2n1)c1ccccn1	KLF5 inh 68, Ba/F3 V617F tox 76, BaF3 parental 69 (no result: MT stabilizer) | KLF5 inh confirm 76 | IEC-6 tox-2 83
COc1cc(C(F)(F)F)nc2ccc(C#CCOC(=O)Nc3ccccc3)cc12	none (no result: MT stabilizer)
CCc1cccc(CC)c1-n1c(-c2cccnc2)n[nH]c1=S	none
